Laboratory results as given in ChEMBL document CHEMBL2311339, “Identification of GZD824 as an orally bioavailable inhibitor that targets phosphorylated and nonphosphorylated breakpoint cluster region-Abelson (Bcr-Abl) kinase and overcomes clinically acquired mutation-induced resistance against imatinib” (J Med Chem, 2013).
Active and inactive are the calls of the source. The rule behind the calls is not given here.

Columns and labels:
HL-60 = assay: Cytotoxicity against human HL60 cells […] assessed as growth inhibition after 72 hrs by CCK-8 assay; assay type: functional, cell-based; details: HL-60, 72 h
Summary of the method: (§1)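 Log-phase human leukemia cells were seeded at about 3000 cells/well and treated 24 h later for 72 h. CCK-8 was then incubated with the cells for 3 h and read as OD450 − OD650. Viability was normalized to vehicle wells and cell-free blanks, and IC50 taken as the mean of three experiments.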

MOLT-4 = assay: Cytotoxicity against human MOLT4 cells […] assessed as growth inhibition after 72 hrs by CCK-8 assay; assay type: functional, cell-based; details: MOLT-4, 72 h; summary of the method: as §1
U-937 = assay: Cytotoxicity against human U937 cells […] assessed as growth inhibition after 72 hrs by CCK-8 assay; assay type: functional, cell-based; details: U-937, 72 h; summary of the method: as §1
[1] = Cytotoxicity against human SUP-B15 cells expressing BCR-ABL assessed as growth inhibition after 72 hrs by CCK-8 assay; assay type: functional, cell-based; details: SUP-B15, 72 h; summary of the method: as §1
K562 [2] = assay: Cytotoxicity against imatinib-resistant human K562 cells expressing BCR-ABL Q252H mutant assessed as growth inhibition after 72 hrs by CCK-8 assay; assay type: functional, cell-based; details: K562, 72 h
Summary of the method: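 The K562 subline was made imatinib-resistant by 3 months of exposure to imatinib from 0.1 to 5 μM, followed by clonal selection and sequencing to confirm Q252H. Cells were seeded at about 3000 cells/well, treated 24 h later for 72 h, then given CCK-8 for 3 h. Read-out was OD450 − OD650 normalized to vehicle; IC50 is the mean of three experiments.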

[3] = Cytotoxicity against human KU812 cells expressing BCR-ABL assessed as growth inhibition after 72 hrs by CCK-8 assay; assay type: functional, cell-based; details: KU812, 72 h; summary of the method: as §1
K562 [4] = assay: Cytotoxicity against human K562 cells expressing BCR-ABL assessed as growth inhibition after 72 hrs by CCK-8 assay; assay type: functional, cell-based; details: K562, 72 h; summary of the method: as §1
[5] = Cytotoxicity against mouse BA/F3 cells expressing BCR-ABL F486S mutant assessed as growth inhibition after 72 hrs by CCK-8 assay; details: BaF3, 72 h
[6] = Cytotoxicity against mouse BA/F3 cells expressing BCR-ABL H396R mutant assessed as growth inhibition after 72 hrs by CCK-8 assay; details: BaF3, 72 h
[7] = Cytotoxicity against mouse BA/F3 cells expressing BCR-ABL E359V mutant assessed as growth inhibition after 72 hrs by CCK-8 assay; details: BaF3, 72 h
[8] = Cytotoxicity against mouse BA/F3 cells expressing BCR-ABL E355G mutant assessed as growth inhibition after 72 hrs by CCK-8 assay; details: BaF3, 72 h
[9] = Cytotoxicity against mouse BA/F3 cells expressing BCR-ABL M351T mutant assessed as growth inhibition after 72 hrs by CCK-8 assay; details: BaF3, 72 h
[10] = Cytotoxicity against mouse BA/F3 cells expressing BCR-ABL F317V mutant assessed as growth inhibition after 72 hrs by CCK-8 assay; details: BaF3, 72 h
[11] = Cytotoxicity against mouse BA/F3 cells expressing BCR-ABL F317L mutant assessed as growth inhibition after 72 hrs by CCK-8 assay; details: BaF3, 72 h
[12] = Cytotoxicity against mouse BA/F3 cells expressing BCR-ABL E255K mutant assessed as growth inhibition after 72 hrs by CCK-8 assay; details: BaF3, 72 h
[13] = Cytotoxicity against mouse BA/F3 cells expressing BCR-ABL E255V mutant assessed as growth inhibition after 72 hrs by CCK-8 assay; details: BaF3, 72 h
[14] = Cytotoxicity against mouse BA/F3 cells expressing BCR-ABL Y253H mutant assessed as growth inhibition after 72 hrs by CCK-8 assay; details: BaF3, 72 h
[15] = Cytotoxicity against mouse BA/F3 cells expressing BCR-ABL Y253F mutant assessed as growth inhibition after 72 hrs by CCK-8 assay; details: BaF3, 72 h
[16] = Cytotoxicity against mouse BA/F3 cells expressing BCR-ABL L248V mutant assessed as growth inhibition after 72 hrs by CCK-8 assay; details: BaF3, 72 h
[17] = Cytotoxicity against mouse BA/F3 cells assessed as growth inhibition after 72 hrs by CCK-8 assay; details: BaF3, 72 h
[18] = Cytotoxicity against mouse BA/F3 cells expressing wild type BCR-ABL assessed as growth inhibition after 72 hrs by CCK-8 assay; details: BaF3, 72 h
cells [19] = details: Mus musculus, BaF3, 72 h
cells [20] = details: Mus musculus, BaF3, 72 h; remark: listed apart in the source
cells [21] = details: Mus musculus, BaF3, 72 h; remark: listed apart in the source
BaF3 [22] = assay: Antitumor activity against mouse BA/F3 cells expressing BCR-ABL T315I mutant allografted in SCID mouse assessed as increased survival at 100 mg/kg/day, po qd for 10 days; assay type: functional, organism-based
Summary of the method: (§2)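 Ba/F3 cells coexpressing Bcr-Abl T315I and firefly luciferase were injected iv (2 × 10^6 cells/0.1 mL saline) into SCID nude mice. At 5−7 days, mice were imaged after ip D-luciferin under halothane and randomized by signal. Dosing was oral gavage once daily for 10 days in DMSO/Cremophor/ethanol/saline vehicle. Luminescence was imaged after dosing; survival was analysed by Kaplan−Meier with log-rank test.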

BaF3 [23] = assay: Antitumor activity against mouse BA/F3 cells expressing BCR-ABL T315I mutant allografted in SCID mouse assessed as suppression of cell proliferation at 100 mg/kg/day, po qd for 10 days relative to untreated vehicle; assay type: functional, organism-based; summary of the method: as §2
BaF3 [24] = assay: Antitumor activity against mouse BA/F3 cells expressing BCR-ABL T315I mutant allografted in SCID mouse assessed as inhibition of tumor growth at 100 mg/kg/day, po qd for 14 days; assay type: functional, organism-based
Summary of the method: (§3)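 Subcutaneous allograft: Ba/F3 cells stably carrying Bcr-Abl (WT or T315I), 2.5 × 10^7 cells/mL in saline, 0.2 mL into the right flank. Randomized at 100−200 mm3, n = 10 per group. Oral gavage once daily for 14 days in DMSO/Cremophor/ethanol/saline vehicle. Tumor volume (L × W²/2) every 2 days; unpaired t test versus vehicle.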

BaF3 [25] = assay: Antitumor activity against mouse BA/F3 cells expressing wild type BCR-ABL allografted in SCID mouse assessed as inhibition of tumor growth at 50 mg/kg, po qd for 14 days; assay type: functional, organism-based; parameters: dose 50 mg/kg; summary of the method: as §3
K562 [26] = assay: Antitumor activity against human K562 cells xenografted in mouse assessed as induction of tumor stasis at 50 mg/kg, […]; assay type: functional, organism-based; parameters: dose 50 mg/kg

| Compound | IC50 [5] [nM] | IC50 [6] [µM] | IC50 [7] [nM] | IC50 [8] [nM] | IC50 [9] [nM] | IC50 [10] [nM] | IC50 [11] [nM] | IC50 [12] [nM] | IC50 [13] [nM] | IC50 [14] [nM] | IC50 [15] [nM] | IC50 [16] [nM] | IC50 [17] [µM] | IC50 [18] [nM] | IC50 (cells [19]) [µM] | IC50 (cells [20]) [nM] | IC50 (cells [21]) [nM] | other results |
| --- | --- | --- | --- | --- | --- | --- | --- | --- | --- | --- | --- | --- | --- | --- | --- | --- | --- | --- |
| CC(=O)O[C@H]1C(=O)[C@@]2(C)[C@H]([C@H](OC(=O)c3ccccc3)[C@]3(O)C[C@H](OC(=O)[C@H](O)[C@@H](NC(=O)c4ccccc4)c4ccccc4)C(C)=C1C3(C)C)[C@]1(OC(C)=O)CO[C@@H]1C[C@@H]2O [PACLITAXEL] |  |  |  |  |  |  |  |  |  |  |  |  |  |  |  |  |  | IC50 (HL-60): 5.8 nM; IC50 (MOLT-4): 2.7 nM; IC50 (U-937): 2.3 nM; IC50 [1]: 8 nM; IC50 (K562 [2]): 7 nM; IC50 [3]: 5.3 nM; IC50 (K562 [4]): 5.1 nM |
| Cc1nc(Nc2ncc(C(=O)Nc3c(C)cccc3Cl)s2)cc(N2CCN(CCO)CC2)n1 [DASATINIB] | 0.9 | 3.8 | 1.3 | 15 | 0.2 | 25 | 19 | 3.2 | 23 | 2.3 | 17 | 29 | 2.5 | 1.9 | 3.6 | 8 | 5.1 |  |
| Cc1ccc(NC(=O)c2ccc(CN3CCN(C)CC3)cc2)cc1Nc1nccc(-c2cccnc2)n1 [IMATINIB] | 1000 | 11.1 | 590 | 1600 | 240 | 9500 | 3300 | 5600 | > 10000 | 12500 | 9200 | 12200 | 13.5 |  | 12.2 | 3600 | 5200 | Activity (BaF3 [22]): inactive; Activity (BaF3 [23]): inactive; TGI (BaF3 [24]): inactive; TGI (BaF3 [25]): Active; Activity (K562 [26]): inactive |
| Cc1cn(-c2cc(NC(=O)c3ccc(C)c(Nc4nccc(-c5cccnc5)n4)c3)cc(C(F)(F)F)c2)cn1 [NILOTINIB] | 9.5 | 21.1 |  | 130 | 3 | 2900 | 160 | 170 | 1200 | 1000 | 1400 | 3000 | 15.1 | 22 | 16 |  | 150 |  |
